This is an account of results in ChEMBL document CHEMBL4396895, “Identification and Optimization of Novel Cathepsin C Inhibitors Derived from EGFR Inhibitors” (J Med Chem, 2019).

The nature of data set [1]: Intrinsic clearance in rat liver microsomes assessed per mg protein measured after 60 mins in presence of NADPH by LC-MS/MS analysis. Format: ADME, Microsome. As to conditions: read-out: CLH.
Data set [2] can be described thus: Cmax in C57BL/6 mouse at 10 mg/kg, ip by LC-MS/MS analysis. Also noted: dose 10 mg/kg, route intraperitoneal. Format: ADME, organism-based. The conditions noted are these: in vivo. In short, it runs like this: (§1)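 Male C57BL/6 mice (n = 3) were dosed with a single IV dose of 2 mg/kg or an IP or PO dose of 10 mg/kg. Vehicle: 0.5% Methocel and 0.1% Tween-80 in citrate buffer, pH 3. Blood was drawn by eye puncture at several time points and analysed by LC-MS/MS. Parameters came from noncompartmental analysis of individual animals and are reported as means.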

A further data set deals with Cathepsin B (Homo sapiens, UniProt P07858). Put plainly: Inhibition of recombinant human C-terminal polyhistidine-tagged cathepsin B (Arg18 to Ile339 residues) expressed in HEK293 cells using Z-Leu-Arg-AMC as substrate preincubated for 30 mins followed by substrate addition and measured after 30 mins. A digest of the protocol: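 Recombinant human cathepsin was preincubated with compound for 30 min at RT, then reacted with substrate for 30 min. CatB and CatL were read with Z-Leu-Arg-AMC (Ex 380/Em 460 nm). CatS was read with MCA-Arg-Pro-Lys-Pro-Val-Glu-Nva-Trp-Arg-Lys(DNP)-NH2 (Ex 320/Em 405 nm). E-64 served as inhibitor control.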

The nature of data set [3]: Half life in C57BL/6 mouse at 2 mg/kg, iv by LC-MS/MS analysis. The class given is ADME, organism-based. As to conditions: in vivo. In short, it runs like this:
as §1

A short description of data set [4]: Drug uptake in C57BL/6 mouse kidney at 10 mg/kg, po by LC-MS/MS analysis. The class given is ADME, organism-based. As to conditions: in vivo.
A short description of data set [5]: Drug uptake in C57BL/6 mouse lung at 10 mg/kg, po by LC-MS/MS analysis. The conditions noted are these: in vivo. Format: ADME, organism-based.
The target in another data set is Cytochrome P450 3A4 (Homo sapiens, UniProt P08684). The data set is described as follows: Inhibition of CYP3A4 (unknown origin). Format: ADME. In short, it runs like this:
(§2)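 Tested against recombinant human cytochrome P450 isoforms 1A2, 2D6, 3A4, 2C9 and 2C19.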

The test system of data set [6] is Mus musculus. The data set is described as follows: Protection against C57BL/6 mouse model of caerulein-induced acute pancreatitis at 20 mg/kg, po pretreated twice daily for 6 days followed by caerulein-challenge at 1 hr interval for 8 hrs and measured 1 hr post-last caerulein-challenge by H and E staining-based histological analysis.
The subject of data set [7] is Mus musculus. Put plainly: In vivo inhibition of CatC in po dosed C57BL/6 mouse bone marrow administered twice daily for 6 days using Gly-Phe-AFC as substrate measured up to 90 mins by fluorescence assay. The class given is functional, organism-based. In short, it runs like this:
(§3)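 C57BL/6 mice (20−25 g; n = 10 per group) received oral doses twice daily at 6.7, 20 or 60 mg/kg for 6 days. The vehicle group got 0.5% Methocel and 0.1% Tween-80 in 100 mM citrate buffer, pH 3. Blood was drawn by eye puncture 14 h after the last dose. Bone marrow was flushed from femurs and tibias with ice-cold RPMI 1640. Cells were lysed in 50 mM Tris pH 7.4, 750 mM NaCl, 1% Triton X-100, sonicated on ice and stored at −80 °C. Lysates were diluted by protein content, with blood diluted 5-fold more than marrow. Kinetics were followed for up to 90 min. Results are % of the vehicle mean.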

Data set [8] is described as follows: Toxicity in C57BL/6 mouse at 60 mg/kg, po administered twice daily for 6 days. As to conditions: in vivo, 144 h. Format: organism-based.
Another data set deals with Cytochrome P450 2C9 (Homo sapiens, UniProt P11712). The data set is described as follows: Inhibition of CYP2C9 (unknown origin). Format: ADME. A digest of the protocol:
as §2

A short description of data set [9]: AUC infinity in C57BL/6 mouse at 10 mg/kg, po by LC-MS/MS analysis. The class given is ADME, organism-based. Also noted: dose 10 mg/kg, time infinity, route oral. The conditions noted are these: in vivo. In short, it runs like this: as §1
Data set [10] has as its system Mus musculus. The data set is described as follows: In vivo inhibition of CatC in po dosed C57BL/6 mouse blood assessed as reduction in neutrophil elastase activation administered twice daily for 6 days using methoxysuccinyl-Ala-Ala-Pro-Val-AMC as substrate measured up to 90 mins by fluorescence assay. Format: functional, organism-based. A digest of the protocol: as §3

The nature of data set [11]: AUC infinity in C57BL/6 mouse at 2 mg/kg, iv by LC-MS/MS analysis. The class given is ADME, organism-based. Further details: dose 2 mg/kg, time infinity, route intravenous. The conditions noted are these: in vivo. A digest of the protocol: as §1
Another data set has as its target Cytochrome P450 2C19 (Homo sapiens, UniProt P33261). Put plainly: Inhibition of CYP2C19 (unknown origin). The class given is ADME. In short, it runs like this: as §2
Data set [12] deals with Mus musculus. Put plainly: In vivo inhibition of CatC in C57BL/6 mouse blood at 20 mg/kg, po single dose using Gly-Phe-AFC as substrate measured 8 hrs post dose for up to 90 mins by fluorescence assay relative to control. The conditions noted are these: C57BL/6, Blood.
Data set [13] can be described thus: Half life in C57BL/6 mouse at 10 mg/kg, ip by LC-MS/MS analysis. Format: ADME, organism-based. As to conditions: in vivo. A digest of the protocol:
as §1

A short description of data set [14]: Intrinsic clearance in mouse liver microsomes assessed per mg protein measured after 60 mins in presence of NADPH by LC-MS/MS analysis. The class given is ADME, Microsome. The conditions noted are these: read-out: CLH.
The nature of data set [15]: Toxicity in C57BL/6 mouse assessed as effect on WBC level at 60 mg/kg, po administered twice daily for 6 days. The class given is organism-based. The conditions noted are these: in vivo, 144 h.
Data set [16] can be described thus: Cmax in C57BL/6 mouse at 10 mg/kg, po by LC-MS/MS analysis. The class given is ADME, organism-based. Further details: dose 10 mg/kg, route oral. The conditions noted are these: in vivo. A digest of the protocol: as §1
For a further data set, the target named is T1, Cytochrome P450 1A2 (Homo sapiens, UniProt P05177).
T1 sequence (P05177 whole entry): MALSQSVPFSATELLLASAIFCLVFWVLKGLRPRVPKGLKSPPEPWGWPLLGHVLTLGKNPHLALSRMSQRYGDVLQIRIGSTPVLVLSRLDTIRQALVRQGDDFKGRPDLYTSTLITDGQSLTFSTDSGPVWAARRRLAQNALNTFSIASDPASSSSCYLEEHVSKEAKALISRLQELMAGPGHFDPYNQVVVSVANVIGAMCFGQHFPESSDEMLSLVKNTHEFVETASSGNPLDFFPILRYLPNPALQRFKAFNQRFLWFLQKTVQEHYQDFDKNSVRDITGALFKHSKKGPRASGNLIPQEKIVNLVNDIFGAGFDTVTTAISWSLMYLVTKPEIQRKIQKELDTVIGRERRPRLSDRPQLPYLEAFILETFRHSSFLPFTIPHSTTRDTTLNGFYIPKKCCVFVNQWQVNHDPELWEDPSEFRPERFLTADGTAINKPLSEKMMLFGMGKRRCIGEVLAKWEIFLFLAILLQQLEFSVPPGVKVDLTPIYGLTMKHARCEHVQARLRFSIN
Put plainly: Inhibition of CYP1A2 (unknown origin). Format: ADME. A digest of the protocol: as §2

Data set [17] in a line: Tmax in C57BL/6 mouse at 10 mg/kg, po by LC-MS/MS analysis. Format: ADME, organism-based. As to conditions: in vivo. A digest of the protocol:
as §1

The next data set addresses Dipeptidyl peptidase 1 (Homo sapiens, UniProt P53634). Put plainly: Inhibition of cathepsin C in human U937 cells using H-Gly-Phe-AFC as substrate preincubated for 4 hrs followed by substrate addition and measured after 60 mins. Format: cell-based. In short, it runs like this:
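THP1 or U937 cells, grown in RPMI 1640 with 10% FBS, were seeded at 1.0 × 10^6/mL. They were preincubated with threefold serial dilutions of compound for 4 h at 37 °C. H-Gly-Phe-AFC was then added from a 100 μM solution and fluorescence was read after 60 min at 37 °C. Values are means of at least two experiments.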

Activity calls are given as the source filed them. No cut-off for these calls is given here. A value given as a limit tells only on which side of the number the result lay.

Sequence of Dipeptidyl peptidase 1 (P53634 25-134 limits assumed): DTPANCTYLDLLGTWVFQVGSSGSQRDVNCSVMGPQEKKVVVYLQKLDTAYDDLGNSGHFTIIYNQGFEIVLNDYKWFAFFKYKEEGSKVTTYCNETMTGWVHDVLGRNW
Sequence of Dipeptidyl peptidase 1 (P53634 231-394 limits assumed): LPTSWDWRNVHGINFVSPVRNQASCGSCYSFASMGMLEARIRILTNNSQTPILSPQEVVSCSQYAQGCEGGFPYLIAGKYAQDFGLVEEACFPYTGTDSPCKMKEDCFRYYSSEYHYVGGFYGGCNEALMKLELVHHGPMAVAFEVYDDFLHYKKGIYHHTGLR
Sequence of Dipeptidyl peptidase 1 (P53634 395-463 limits assumed): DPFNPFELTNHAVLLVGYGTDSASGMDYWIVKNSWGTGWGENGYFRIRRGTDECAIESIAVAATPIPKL
Sequence of Cytochrome P450 3A4 (P08684 whole entry, canonical isoform): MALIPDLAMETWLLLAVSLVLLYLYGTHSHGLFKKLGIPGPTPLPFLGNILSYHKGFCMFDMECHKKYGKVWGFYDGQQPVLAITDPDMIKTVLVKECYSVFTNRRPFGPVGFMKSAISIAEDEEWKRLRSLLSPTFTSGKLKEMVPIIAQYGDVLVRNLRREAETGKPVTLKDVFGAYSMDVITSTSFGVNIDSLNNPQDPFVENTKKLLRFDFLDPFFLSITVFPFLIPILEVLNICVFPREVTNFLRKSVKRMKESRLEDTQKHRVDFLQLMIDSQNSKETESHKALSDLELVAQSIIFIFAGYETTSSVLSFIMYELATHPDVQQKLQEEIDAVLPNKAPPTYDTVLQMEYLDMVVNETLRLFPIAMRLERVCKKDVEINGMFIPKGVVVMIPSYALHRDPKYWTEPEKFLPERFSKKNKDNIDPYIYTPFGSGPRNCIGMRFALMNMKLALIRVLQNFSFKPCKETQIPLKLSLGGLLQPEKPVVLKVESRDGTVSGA
Sequence of Cytochrome P450 2C19 (P33261 whole entry): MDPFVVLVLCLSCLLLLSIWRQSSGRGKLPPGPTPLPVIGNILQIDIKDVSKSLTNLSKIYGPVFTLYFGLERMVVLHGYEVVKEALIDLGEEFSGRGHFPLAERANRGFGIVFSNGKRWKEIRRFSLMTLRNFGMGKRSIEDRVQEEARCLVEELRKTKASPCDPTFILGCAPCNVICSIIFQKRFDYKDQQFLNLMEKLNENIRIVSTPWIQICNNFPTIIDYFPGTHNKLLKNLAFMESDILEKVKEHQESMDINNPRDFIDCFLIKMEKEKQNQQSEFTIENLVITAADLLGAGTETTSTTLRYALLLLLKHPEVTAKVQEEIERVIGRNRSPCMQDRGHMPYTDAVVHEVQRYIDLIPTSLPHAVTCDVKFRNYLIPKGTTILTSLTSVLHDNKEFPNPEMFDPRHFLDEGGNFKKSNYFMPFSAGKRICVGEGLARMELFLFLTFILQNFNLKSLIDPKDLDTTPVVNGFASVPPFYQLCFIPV
Sequence of Cytochrome P450 2C9 (P11712 whole entry): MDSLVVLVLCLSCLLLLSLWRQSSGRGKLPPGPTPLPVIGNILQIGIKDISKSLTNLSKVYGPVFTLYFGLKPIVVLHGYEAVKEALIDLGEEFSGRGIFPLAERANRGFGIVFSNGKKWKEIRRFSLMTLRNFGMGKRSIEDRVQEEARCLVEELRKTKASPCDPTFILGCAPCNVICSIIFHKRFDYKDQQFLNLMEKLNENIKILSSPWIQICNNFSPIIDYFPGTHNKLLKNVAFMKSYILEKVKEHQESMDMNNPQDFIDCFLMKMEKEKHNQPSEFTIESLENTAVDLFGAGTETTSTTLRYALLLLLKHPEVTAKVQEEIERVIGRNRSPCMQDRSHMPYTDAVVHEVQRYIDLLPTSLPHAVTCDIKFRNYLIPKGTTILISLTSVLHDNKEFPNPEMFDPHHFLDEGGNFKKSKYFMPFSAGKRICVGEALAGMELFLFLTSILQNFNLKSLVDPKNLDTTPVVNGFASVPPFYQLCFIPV

For `C=CC(=O)Nc1cc(Oc2nc(Nc3ccc(N4CCN(C)CC4)cc3OC)ccc2N2CCCCC2)ccc1C`, the figures for the microsomal CLint in data set [1] and in [14] were 6.3 µL/min/mg and 10.8 µL/min/mg, respectively. Moreover, the results for the Cmax in data set [2] and in data set [16] were 0.766 µg/mL and 0.184 µg/mL, respectively. The IC50 is 3 to 10 µM on Cathepsin B; above 10 µM against Cytochrome P450 3A4; above 10 µM at Cytochrome P450 2C9; above 10 µM at Cytochrome P450 2C19; above 10 µM on Cytochrome P450 1A2; 0.0034 µM against Dipeptidyl peptidase 1. The half-life in data set [3] is 1.62 h; in [13] it was 1.19 h. In addition, the Drug uptake entry in [4] and in data set [5] was “Active” each time. Moreover, the result with Mus musculus [6] was Active. The inhibition result with Mus musculus [7], in the data set on Mus musculus [10] and at Dipeptidyl peptidase 1 was “Dose-dependent effect” each time. The Activity result in [8] and in data set [15] was “Non-Toxic” throughout. Also, the AUC(0-inf) in [9] was found to be 1.36 µg·h/mL; in data set [11], 1.23 µg·h/mL. This compound registered an inhibition in vivo at 20 mg/kg in the data set with Mus musculus [12] of 80%. Besides, the Tmax in data set [17] turned out to be 0.5 h.
